In ChEMBL document CHEMBL2384929, “Synthesis and biological evaluation of fluoro analogues of antimitotic phenstatin” (Bioorg Med Chem, 2013):

How the values were obtained:
[1] = system: SR; assay: Cytotoxicity against human SR cells assessed as growth inhibition at 10 uM after 48 hrs by SRB assay; type: functional; details: read-out: GI
Outline: (§1)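 Single-dose NCI 60-cell screen at 10 µM with 48 h exposure and sulforhodamine B read-out. Values are percentage growth per cell line. A summary ratio counts cell lines with 0–50% growth over all cell lines tested.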

[2] = species: Ovis aries; assay: Inhibition of sheep brain tubulin assembly at 100 uM by DAPI staining-based fluorescence assay
Outline: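 Tubulin from sheep brain, purified by two assembly–disassembly cycles, at about 2–3 mg/mL in 0.1 M MES, 0.5 mM MgCl2, 1 mM EGTA, 1 mM GTP, pH 6.6. Assembly followed by DAPI fluorescence at 37 °C. Single-point inhibition tested at 100 µM. IC50 is the concentration halving the assembly rate relative to no compound, mean of two experiments, with reference inhibitors run the same day.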

[3] = system: HCC 2998; assay: Cytotoxicity against human HCC2998 cells assessed as growth inhibition at 10 uM after 48 hrs by SRB assay; type: functional; details: HCC 2998, 48 h, read-out: GI; outline: as §1
[4] = system: MDA-MB-468; assay: Cytotoxicity against human MDA-MB-468 cells assessed as growth inhibition at 10 uM after 48 hrs by SRB assay; type: functional; details: MDA-MB-468, 48 h, read-out: GI; outline: as §1
[5] = system: SW-620; assay: Cytotoxicity against human SW620 cells assessed as growth inhibition at 10 uM after 48 hrs by SRB assay; type: functional; details: SW-620, 48 h, read-out: GI; outline: as §1
[6] = system: NCI/ADR-RES; assay: Cytotoxicity against human NCI/ADR-RES cells assessed as growth inhibition at 10 uM after 48 hrs by SRB assay; type: functional; details: read-out: GI; outline: as §1
[7] = system: UACC-257; assay: Cytotoxicity against human UACC257 cells assessed as growth inhibition at 10 uM after 48 hrs by SRB assay; type: functional; details: UACC-257, 48 h, read-out: GI; outline: as §1
[8] = system: PC-3; assay: Cytotoxicity against human PC3 cells assessed as growth inhibition at 10 uM after 48 hrs by SRB assay; type: functional; details: PC-3, 48 h, read-out: GI; outline: as §1
[9] = system: KM12; assay: Cytotoxicity against human KM12 cells assessed as growth inhibition at 10 uM after 48 hrs by SRB assay; type: functional; details: KM12, 48 h, read-out: GI; outline: as §1
[10] = system: SNB-75; assay: Cytotoxicity against human SNB75 cells assessed as growth inhibition at 10 uM after 48 hrs by SRB assay; type: functional; details: SNB-75, 48 h, read-out: GI; outline: as §1
[11] = system: HOP-62; assay: Cytotoxicity against human HOP62 cells assessed as growth inhibition at 10 uM after 48 hrs by SRB assay; type: functional; details: HOP-62, 48 h, read-out: GI; outline: as §1
[12] = system: UO-31; assay: Cytotoxicity against human UO31 cells assessed as growth inhibition at 10 uM after 48 hrs by SRB assay; type: functional; details: UO-31, 48 h, read-out: GI; outline: as §1
[13] = system: NCI-H522; assay: Cytotoxicity against human NCI-H522 cells assessed as growth inhibition at 10 uM after 48 hrs by SRB assay; type: functional; details: NCI-H522, 48 h, read-out: GI; outline: as §1

**Q.** Which results are given for `COc1ccc(C(=O)c2cc(F)c(F)c(OC)c2F)c(OC)c1NC(C)=O`?
**A.** inhibition of growth at 10 µM [1]: 49%; inhibition [2]: 39%; inhibition of growth at 10 µM [3]: 31%; inhibition of growth at 10 µM [4]: 81%; inhibition of growth at 10 µM [5]: 37%; inhibition of growth at 10 µM [6]: 55%; inhibition of growth at 10 µM [7]: 21%; inhibition of growth at 10 µM [8]: 27%; inhibition of growth at 10 µM [9]: 57%; inhibition of growth at 10 µM [10]: 44%; inhibition of growth at 10 µM [11]: 30%; inhibition of growth at 10 µM [12]: 30%; inhibition of growth at 10 µM [13]: 83%
